Consider 6 molecules from ChEMBL document CHEMBL1141183, “Development of potent mu-opioid receptor ligands using unique tyrosine analogues of endomorphin-2” (J Med Chem, 2005).

Experiment [1] has as its target Delta-type opioid receptor (Mus musculus, UniProt P32300). Put plainly: In vitro inhibition of opioid receptor delta using mouse vas deferens. In kind it is tissue-based.
For experiment [2], the target named is Mu-type opioid receptor (Rattus norvegicus, UniProt P33535). Kind of experiment: Inhibition of [3H]DAMGO binding to mu-Opioid receptor. Put shortly:
(§1)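 Synaptosomal membranes preincubated to remove endogenous opioids, washed, stored at -80 °C with protease inhibitor. μ sites labelled with [3H]DAMGO, δ with [3H]DPDPE; nonspecific binding set by 2 µM unlabelled peptide. Filtration on polyethylenimine-soaked GF/C filters, scintillation counting. Five to seven peptide doses in duplicate, several preparations. Ki by Cheng-Prusoff.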

The target in experiment [3] is Delta-type opioid receptor (Rattus norvegicus, UniProt P33533). Put plainly: Inhibition of [3H]DPDPE binding to delta-Opioid receptor. A digest of the protocol: as §1
Sequence of Delta-type opioid receptor (Rattus norvegicus, UniProt P33533) (P33533 whole entry): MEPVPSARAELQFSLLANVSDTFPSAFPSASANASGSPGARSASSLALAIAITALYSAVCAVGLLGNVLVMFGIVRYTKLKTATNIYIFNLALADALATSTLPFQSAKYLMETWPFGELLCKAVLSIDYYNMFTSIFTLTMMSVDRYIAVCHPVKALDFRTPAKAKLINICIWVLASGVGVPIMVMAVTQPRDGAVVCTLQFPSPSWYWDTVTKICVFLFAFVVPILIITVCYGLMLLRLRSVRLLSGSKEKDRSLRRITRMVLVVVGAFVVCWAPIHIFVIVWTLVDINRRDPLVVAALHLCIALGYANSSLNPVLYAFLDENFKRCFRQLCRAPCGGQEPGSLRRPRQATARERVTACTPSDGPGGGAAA
Experiment [4] deals with Opioid receptors; mu & delta (Rattus norvegicus) (UniProt P33533+P33535). Put plainly: Relative binding to delta and mu Opioid receptors (ratio of Ki). In kind it is protein assay.
Sequence of Opioid receptors; mu & delta (Rattus norvegicus) (P33533 whole entry, looked up): as the sequence (P33533 whole entry) above
Sequence of Opioid receptors; mu & delta (Rattus norvegicus) (P33535 whole entry, looked up): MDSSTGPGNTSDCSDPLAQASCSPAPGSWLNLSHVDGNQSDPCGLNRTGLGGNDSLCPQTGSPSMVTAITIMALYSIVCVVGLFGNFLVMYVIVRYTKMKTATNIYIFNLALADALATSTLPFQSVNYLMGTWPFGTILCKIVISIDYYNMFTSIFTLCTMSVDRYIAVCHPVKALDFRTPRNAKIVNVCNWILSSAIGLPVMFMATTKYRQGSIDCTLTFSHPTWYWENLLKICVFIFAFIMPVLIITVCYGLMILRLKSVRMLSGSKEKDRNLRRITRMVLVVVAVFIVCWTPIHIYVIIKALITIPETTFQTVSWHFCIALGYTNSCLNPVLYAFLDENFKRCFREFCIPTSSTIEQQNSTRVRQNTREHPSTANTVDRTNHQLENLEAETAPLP
The target of experiment [5] is Mu-type opioid receptor (Cavia porcellus, UniProt P97266). Kind of experiment: In vitro inhibition of opioid receptor mu using isolated guinea pig ileum. In kind it is tissue-based. A digest of the protocol:
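Myenteric plexus longitudinal muscle strips (2-3 cm) from small intestine of male Hartley guinea pigs, in organ bath with physiological salt buffer, pH 7.5, for μ-receptor agonism.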

For a further experiment, the species on record is Mus musculus. Put plainly: Inhibition of electrically evoked contraction in mice by tail flick method; nd=None detected. In kind it is functional, organism-based.

Molecules are shown by their SMILES. Activity calls are given as the source filed them. The rule behind the calls is not given here.

Broadly, the IC50 is the concentration that inhibits the measured activity by half. A high value points to weaker potency. The Ki is the equilibrium dissociation constant of an inhibitor or competing ligand from its target. Lower therefore signals a stronger hold on the target.

Sequence of Mu-type opioid receptor (Cavia porcellus, UniProt P97266) (P97266 whole entry): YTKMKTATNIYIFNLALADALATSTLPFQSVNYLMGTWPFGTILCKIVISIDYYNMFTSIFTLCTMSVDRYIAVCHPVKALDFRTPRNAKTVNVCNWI
Sequence of Delta-type opioid receptor (Mus musculus, UniProt P32300) (P32300 whole entry): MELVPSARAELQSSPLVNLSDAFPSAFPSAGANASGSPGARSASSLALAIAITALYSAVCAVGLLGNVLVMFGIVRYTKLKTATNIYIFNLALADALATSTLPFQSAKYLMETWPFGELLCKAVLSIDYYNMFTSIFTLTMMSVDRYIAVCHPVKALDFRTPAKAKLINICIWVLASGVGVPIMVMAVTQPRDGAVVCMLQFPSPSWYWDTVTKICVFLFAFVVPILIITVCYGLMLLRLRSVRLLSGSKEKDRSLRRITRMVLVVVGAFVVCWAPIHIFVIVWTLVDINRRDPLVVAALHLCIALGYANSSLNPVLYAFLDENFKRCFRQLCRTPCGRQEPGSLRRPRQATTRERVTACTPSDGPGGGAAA
Sequence of Mu-type opioid receptor (Rattus norvegicus, UniProt P33535) (P33535 whole entry): as the sequence (P33535 whole entry, looked up) above

Turning to `Cc1cc(O)c(C)c(C)c1C[C@H](N)C(=O)N1CCC[C@H]1C(=O)N[C@@H](Cc1ccccc1)C(=O)N[C@@H](Cc1ccccc1)C(N)=O`, the results for the IC50 (in experiment [1]; at Mu-type opioid receptor [5]) were 46.4 nM and 2.31 nM, respectively. Also, the figures for the Ki (at Mu-type opioid receptor [2]; in experiment [3]) were 0.111 nM and 593 nM, respectively. The Ratio in experiment [4] amounted to 5350.

In the case of `Cc1cc(O)cc(C(C)C)c1C[C@H](N)C(=O)N1CCC[C@H]1C(=O)N[C@@H](Cc1ccccc1)C(=O)N[C@@H](Cc1ccccc1)C(N)=O`, the IC50 stood at 601 nM in experiment [1] and 10.6 nM at Mu-type opioid receptor [5]. Also, the Ki was 0.15 nM at Mu-type opioid receptor [2] and 190 nM in experiment [3]. The Ratio in experiment [4] was determined as 1270.

As to `CC(C)c1cc(O)cc(C(C)C)c1C[C@H](N)C(=O)N1CCC[C@H]1C(=O)N[C@@H](Cc1ccccc1)C(=O)N[C@@H](Cc1ccccc1)C(N)=O`, the IC50 in experiment [1] is greater than 10000 nM; against Mu-type opioid receptor [5] it was 299 nM. Moreover, in the experiment listed under Mus musculus, the inhibition entry was “inactive”. For the same molecule, the results for the inhibition constant Ki (on Mu-type opioid receptor [2]; in experiment [3]) were 2.29 nM and 105 nM, respectively. Further, the Ratio in experiment [4] worked out at 46.

Consider `CCc1cc(O)cc(CC)c1C[C@H](N)C(=O)N1CCC[C@H]1C(=O)N[C@@H](Cc1ccccc1)C(=O)N[C@@H](Cc1ccccc1)C(N)=O`, for which the figures for the IC50 (in experiment [1]; at Mu-type opioid receptor [5]) were 47.1 nM and 0.903 nM, respectively. The inhibition constant Ki turned out to be 0.084 nM on Mu-type opioid receptor [2] and 69.7 nM in experiment [3]. Besides, in experiment [4], the Ratio was 830.

Regarding `CCc1cc(O)cc(C)c1C[C@H](N)C(=O)N1CCC[C@H]1C(=O)N[C@@H](Cc1ccccc1)C(=O)N[C@@H](Cc1ccccc1)C(N)=O`, the values for the IC50 (in experiment [1]; at Mu-type opioid receptor [5]) were 1.08 nM and 0.623 nM, respectively. The figures for the Ki (at Mu-type opioid receptor [2]; in experiment [3]) were 0.063 nM and 55.7 nM, respectively. The Ratio in experiment [4] stood at 884.

In the case of `Cc1cc(O)ccc1C[C@H](N)C(=O)N1CCC[C@H]1C(=O)N[C@@H](Cc1ccccc1)C(=O)N[C@@H](Cc1ccccc1)C(N)=O`, the half-inhibitory concentration (IC50) in experiment [1] amounted to 28.7 nM; against Mu-type opioid receptor [5], 0.924 nM. In addition, the Ki at Mu-type opioid receptor [2] came to 0.132 nM; in experiment [3], 529 nM. For the same molecule, the Ratio in experiment [4] stood at 4000.
